Test results reported in ChEMBL document CHEMBL4373658, “Scaffold hybridization strategy towards potent hydroxamate-based inhibitors of Flaviviridae viruses and Trypanosoma species” (Medchemcomm, 2019).
Active and inactive are the calls of the source. The rule behind the calls is not given here.

Experiments:
Hepatitis C virus [1] = test: Antiviral activity against HCV genotype 1b Con1 infected in human HuH5.2 cells assessed as reduction in viral replication incubated for 3 days by luciferase reporter gene assay; assay type: functional, organism-based, Hepacivirus hominis; settings: subtype 1b Con1, Huh-5-2, 72 h
Procedure, shortened: (§1)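 Stable subgenomic replicon cell lines (Huh5-2 HCV 1b Con1 firefly luciferase; Huh7.5-3a S52, Huh7.5-4a ED43; Huh7-D2 DENV2 16681 Renilla luciferase) seeded 1×10^4 cells/well, 24 h at 37 °C, then serial compound dilutions in complete DMEM without G418 for 3 days at 37 °C. Lysate F-Luc or R-Luc (12 μM coelenterazine, pH 7.4 buffer) normalized to Bradford protein, expressed as % of DMSO control. EC50 from nonlinear regression of log concentration.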

Hepatitis C virus [2] = test: Antiviral activity against HCV genotype 3a S52 infected in human HuH7.5 cells assessed as reduction in viral replication incubated for 3 days by luciferase reporter gene assay; assay type: functional, organism-based, Hepacivirus hominis; settings: subtype 3a S52, Huh7.5, 72 h; procedure, shortened: as §1
Hepatitis C virus [3] = test: Antiviral activity against HCV genotype 4a ED43 infected in human HuH7.5 cells assessed as reduction in viral replication incubated for 3 days by luciferase reporter gene assay; assay type: functional, organism-based, Hepacivirus hominis; settings: subtype 4a ED43, Huh7.5, 72 h; procedure, shortened: as §1
dengue virus type 2 = test: Antiviral activity against DENV 2 16681 infected in human HuH7 cells assessed as reduction in viral replication incubated for 3 days by luciferase reporter gene assay; assay type: functional, organism-based; settings: Dengue virus, 16681, Huh-7, 72 h; procedure, shortened: as §1
[4] = Selectivity index, ratio of CC50 for human Huh5.2 cells to EC50 for HCV genotype 1b Con1; assay type: toxicity; settings: read-out: Ratio CC50/EC50
Procedure, shortened: (§2)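 Viability read as intracellular ATP, not MTT: 10^4 Huh5-2 cells/well, after 24 h exposed to compounds 72 h at 37 °C, 5% CO2, lysed, luminescent ATP kit read, ATP normalized to protein. CC50 versus DMSO control via nonlinear regression of log concentration; mean ± SD of three independent experiments in triplicate. SI = CC50/EC50.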

[5] = Selectivity index, ratio of CC50 for human Huh5.2 cells to EC50 for HCV genotype 3a S52; assay type: toxicity; settings: read-out: Ratio CC50/EC50; procedure, shortened: as §2
[6] = Selectivity index, ratio of CC50 for human Huh5.2 cells to EC50 for HCV genotype 4a ED43; assay type: toxicity; settings: read-out: Ratio CC50/EC50; procedure, shortened: as §2
[7] = Selectivity index, ratio of CC50 for human Huh5.2 cells to EC50 for DENV2 16681; assay type: toxicity; settings: read-out: Ratio CC50/EC50
Hepatitis C virus [8] = test: Antiviral activity against HCV genotype 4a ED43 infected in human HuH7.5 cells assessed as reduction in viral RNA at 0.01 to 10 uM incubated for 3 days by qRT-PCR analysis; assay type: functional, organism-based; settings: Hepacivirus hominis, subtype 4a ED43
Procedure, shortened: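 Huh7.5-4a replicon cells treated with serial dilutions or DMSO; (+) strand HCV RNA quantified by RT-qPCR, normalized to housekeeping gene YWHAZ mRNA, expressed as percentage of solvent-treated control.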

Hepatitis C virus [9] = test: Antiviral activity against HCV genotype 4a ED43 infected in human HuH7.5 cells assessed as reduction in viral NS5A expression at 2 to 5 uM incubated for 3 days by immunofluorescence assay; assay type: functional, organism-based; settings: Hepacivirus hominis, subtype 4a ED43
Procedure, shortened: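 Huh7.5-4a replicon cells given serial compound dilutions or DMSO; HCV NS5A detected by indirect immunofluorescence, nuclei stained with propidium iodide as viability control, confocal imaging.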

Trypanosoma brucei = test: Antitrypanosomal activity against Trypanosoma brucei 221 bloodstream form assessed as inhibition of growth incubated for 4 days by resazurin dye based fluorescence assay; assay type: functional, organism-based; settings: Trypanosoma brucei, 221, 96 h
Trypanosoma cruzi = test: Antitrypanosomal activity against Trypanosoma cruzi strain CL Brener epimastigotes form assessed as inhibition of growth incubated for 4 days by resazurin dye based fluorescence assay; assay type: functional, organism-based; settings: 96 h
[10] = Cytotoxicity against rat L6 cells assessed as reduction in cell viability incubated for 6 days by resazurin dye based fluorescence assay
Procedure, shortened: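 Rat skeletal myoblast L6 cells seeded in triplicate at 1 × 10⁴ mL⁻¹ in growth medium containing a range of compound concentrations, 6 days at 37 °C; resazurin added, 8 h further, fluorescence read. CC50 = concentration giving 50% growth inhibition; mean of triplicate experiments ± SEM.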

[11] = Selectivity index, ratio of CC50 for rat L6 cells to EC50 for Trypanosoma brucei 221 bloodstream form; assay type: toxicity; settings: read-out: Ratio CC50/EC50
Procedure, shortened: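 T. brucei strain 221 bloodstream forms in modified Iscove's medium diluted to 2.5 × 10⁴ mL⁻¹, eight-point concentration curves at 37 °C; resazurin added after 48 h, further 16 h incubation; fluorescence at excitation 545 nm, emission 590 nm. EC50 and EC90 from triplicate experiments. SI = L6 CC50/EC50.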

[12] = Cytotoxicity against human HuH5.2 cells assessed as reduction in cell viability incubated for 72 hrs by measuring intracellular ATP levels
[13] = Selectivity index, ratio of CC50 for rat L6 cells to EC50 for Trypanosoma cruzi strain CL Brener epimastigotes; assay type: toxicity; settings: read-out: Ratio CC50/EC50
Nonstructural protein 5A = biological target: T1, Nonstructural protein 5A (Hepatitis C virus, UniProt Q5L478); test: Inhibition of HCV genotype 1b NS5A; design: species or system Hepatitis C virus subtype 1b
T1 sequence (Q5L478 whole entry): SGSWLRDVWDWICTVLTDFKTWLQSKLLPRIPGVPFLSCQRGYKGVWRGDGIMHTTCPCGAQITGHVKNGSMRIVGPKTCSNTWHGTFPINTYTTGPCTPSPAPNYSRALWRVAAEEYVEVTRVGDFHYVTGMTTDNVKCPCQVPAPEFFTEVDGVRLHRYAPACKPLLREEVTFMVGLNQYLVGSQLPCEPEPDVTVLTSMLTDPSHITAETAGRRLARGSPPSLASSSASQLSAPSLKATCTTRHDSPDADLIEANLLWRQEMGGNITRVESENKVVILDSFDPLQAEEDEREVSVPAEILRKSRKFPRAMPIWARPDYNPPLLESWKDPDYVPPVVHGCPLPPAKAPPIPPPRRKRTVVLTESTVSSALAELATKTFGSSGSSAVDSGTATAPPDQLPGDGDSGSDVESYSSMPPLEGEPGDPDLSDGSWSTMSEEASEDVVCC

[14] = Inhibition of HCV genotype 1b NS3/4A protease; design: species or system Hepatitis C virus subtype 1b
[15] = biological target: RNA-directed RNA polymerase (Hepacivirus hominis, UniProt O39930); test: Inhibition of HCV genotype 1b NS5B RNA dependent RNA polymerase; design: species or system Hepatitis C virus subtype 1b
Sequence of RNA-directed RNA polymerase (O39930 whole entry): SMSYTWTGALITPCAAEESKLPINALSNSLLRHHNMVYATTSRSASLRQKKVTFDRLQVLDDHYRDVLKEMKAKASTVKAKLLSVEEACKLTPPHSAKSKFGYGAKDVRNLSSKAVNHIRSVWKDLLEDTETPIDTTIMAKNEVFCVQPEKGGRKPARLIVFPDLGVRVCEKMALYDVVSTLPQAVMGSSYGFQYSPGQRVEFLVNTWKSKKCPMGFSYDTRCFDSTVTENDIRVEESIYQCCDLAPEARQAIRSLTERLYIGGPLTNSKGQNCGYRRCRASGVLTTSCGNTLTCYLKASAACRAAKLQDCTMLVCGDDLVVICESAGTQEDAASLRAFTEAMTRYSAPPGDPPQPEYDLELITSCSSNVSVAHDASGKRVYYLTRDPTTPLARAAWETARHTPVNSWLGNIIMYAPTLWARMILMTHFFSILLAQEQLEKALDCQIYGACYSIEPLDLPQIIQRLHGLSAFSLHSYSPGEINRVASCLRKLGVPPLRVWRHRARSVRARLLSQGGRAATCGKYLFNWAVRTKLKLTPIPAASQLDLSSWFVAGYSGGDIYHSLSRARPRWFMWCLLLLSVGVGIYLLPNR

Row | SMILES | EC50 (Hepatitis C virus [1]) | EC50 (Hepatitis C virus [3]) | selectivity ratio [4] | selectivity ratio [6] | EC50 (Trypanosoma brucei) | EC90 (Trypanosoma brucei) | EC50 (Trypanosoma cruzi) | CC50 at 144 h [10] | selectivity ratio [11] | CC50 at 72 h [12] | EC90 (Trypanosoma cruzi) | selectivity ratio [13] | also measured
1 | O=C(CN1C(=O)NC2(CCCCc3ccccc32)C1=O)NO (stereo unspecified) | 250 nM | 100 nM | 794 | 1980 | 400 nM | 520 nM | > 30000 nM | 125000 nM | 313 | 198000 nM | – | – | EC50 (Hepatitis C virus [2]): 80 nM; EC50 (dengue virus type 2): 16300 nM; selectivity ratio [5]: 2480; selectivity ratio [7]: 12; Activity (Hepatitis C virus [8]): Active; Activity (Hepatitis C virus [9]): Active
2 | O=C1Cn2c(cc3ccccc32)C(=O)N1O | 126000 nM | – | > 1.6 | – | – | – | – | – | – | > 200000 nM | – | – | –
3 | O=C(CN1C(=O)N(Cc2ccccc2)C2(CCCc3ccccc32)C1=O)NO (stereo unspecified) | 320 nM | 70 nM | 28 | 127 | 50 nM | 77 nM | 960 nM | 3170 nM | 63 | 8900 nM | 1710 nM | 3 | –
4 | COC(=O)N[C@H](C(=O)N1CCC[C@H]1c1nc(-c2ccc(-c3ccc(-c4c[nH]c([C@@H]5CCCN5C(=O)[C@@H](NC(=O)OC)C(C)C)n4)cc3)cc2)c[nH]1)C(C)C [DACLATASVIR] | – | – | – | – | – | – | – | – | – | – | – | – | EC50 (Nonstructural protein 5A): 0.002 nM
5 | CC[C@@H]1[C@@H]2CN(C(=O)[C@H](C(C)(C)C)NC(=O)O[C@@H]3C[C@H]3CCCCC(F)(F)c3nc4ccc(OC)cc4nc3O2)[C@@H]1C(=O)N[C@]1(C(=O)NS(=O)(=O)C2(C)CC2)C[C@H]1C(F)F | – | – | – | – | – | – | – | – | – | – | – | – | EC50 [14]: 3.3 nM
6 | COc1c(-c2ccc3cc(NS(C)(=O)=O)ccc3c2)cc(-n2ccc(=O)[nH]c2=O)cc1C(C)(C)C [DASABUVIR] | – | – | – | – | – | – | – | – | – | – | – | – | EC50 [15]: 1.8 nM
7 | CN1C(=O)N(CC(=O)NO)C(=O)C12CCc1ccccc12 (stereo unspecified) | 1410 nM | 210 nM | 19 | 128 | 1220 nM | 1930 nM | > 30000 nM | 550000 nM | 451 | 26900 nM | – | – | –
8 | CC(C)OC(=O)[C@H](C)N[P@](=O)(OC[C@H]1O[C@@H](n2ccc(=O)[nH]c2=O)[C@](C)(F)[C@@H]1O)Oc1ccccc1 [SOFOSBUVIR] | – | – | – | – | – | – | – | – | – | – | – | – | EC50 [15]: 102 nM
9 | O=C(CN1C(=O)N(Cc2ccccc2)C2(CCc3ccccc32)C1=O)NO (stereo unspecified) | 220 nM | 140 nM | 34 | 54 | 101 nM | 192 nM | 1700 nM | 6270 nM | 62 | 7530 nM | 3010 nM | 4 | –
10 | O=C1NC(=O)C2(CCc3ccccc32)N1 (stereo unspecified) | > 10000 nM | – | – | – | > 50000 nM | – | > 500000 nM | > 500000 nM | – | > 10000 nM | – | – | –
11 | O=C(CN1C(=O)N(Cc2ccccc2)C2(CCCCc3ccccc32)C1=O)NO (stereo unspecified) | 1000 nM | 120 nM | 5 | 45 | 13 nM | 18 nM | 495 nM | 7850 nM | 604 | 5450 nM | 940 nM | 16 | –
12 | O=C(CN1C(=O)CNC2(CCCCCC2)C1=O)NO | – | – | – | – | 1870 nM | 2530 nM | – | – | – | – | – | – | –
13 | CN1C(=O)N(CC(=O)NO)C(=O)C12CCCCc1ccccc12 (stereo unspecified) | 1180 nM | 110 nM | 95 | 1020 | 230 nM | 300 nM | 10600 nM | 16400 nM | 71 | 112000 nM | 15300 nM | 2 | –
14 | CN1C(=O)N(CC(=O)NO)C(=O)C12CCCc1ccccc12 (stereo unspecified) | 1450 nM | 210 nM | 99 | 682 | 1910 nM | 4690 nM | 27600 nM | 28200 nM | 15 | 143000 nM | 42100 nM | 1 | Activity (Hepatitis C virus [8]): Active
15 | O=C(CN1C(=O)NC2(CCc3ccccc32)C1=O)NO (stereo unspecified) | 2920 nM | 580 nM | > 68 | > 345 | 440 nM | 800 nM | > 30000 nM | 268000 nM | 609 | > 200000 nM | > 30000 nM | – | EC50 (Hepatitis C virus [2]): 2970 nM; EC50 (dengue virus type 2): 96300 nM; selectivity ratio [5]: > 67; selectivity ratio [7]: > 2
16 | O=C(CN1C(=O)NC2(CCCc3ccccc32)C1=O)NO (stereo unspecified) | 1410 nM | 380 nM | > 142 | > 526 | 710 nM | 1270 nM | > 30000 nM | 419000 nM | 590 | > 200000 nM | > 30000 nM | – | EC50 (Hepatitis C virus [2]): 2370 nM; EC50 (dengue virus type 2): 61500 nM; selectivity ratio [5]: > 84; selectivity ratio [7]: > 3
